Experimental data: ChEMBL document CHEMBL1142706, “Synthesis and evaluation of (pyridylmethylene)tetrahydronaphthalenes/-indanes and structurally modified derivatives: potent and selective inhibitors of aldosterone synthase” (J Med Chem, 2005)

What was measured:
[1] = organism: Homo sapiens; assay: In vitro IC50 ratio against human CYP11B1 to that of human CYP11B2
How it was run: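 IC50 ratio from V79 MZh hamster fibroblasts expressing human CYP11B1 or CYP11B2, each incubated with [4-14C]-11-deoxycorticosterone (100 nM) and inhibitor at no fewer than three concentrations; steroids extracted into ethyl acetate and quantified by HPTLC with phosphoimaging.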

[2] = target: T1, Cytochrome P450 11B1, mitochondrial (Homo sapiens, UniProt P15538); assay: (§1) In vitro inhibitory concentration against human CYP11B1 expressed in V79 MZh hamster fibroblasts incubated with 100 nM of substrate deoxy-corticosterone in presence of the compound
T1 sequence (P15538 whole entry): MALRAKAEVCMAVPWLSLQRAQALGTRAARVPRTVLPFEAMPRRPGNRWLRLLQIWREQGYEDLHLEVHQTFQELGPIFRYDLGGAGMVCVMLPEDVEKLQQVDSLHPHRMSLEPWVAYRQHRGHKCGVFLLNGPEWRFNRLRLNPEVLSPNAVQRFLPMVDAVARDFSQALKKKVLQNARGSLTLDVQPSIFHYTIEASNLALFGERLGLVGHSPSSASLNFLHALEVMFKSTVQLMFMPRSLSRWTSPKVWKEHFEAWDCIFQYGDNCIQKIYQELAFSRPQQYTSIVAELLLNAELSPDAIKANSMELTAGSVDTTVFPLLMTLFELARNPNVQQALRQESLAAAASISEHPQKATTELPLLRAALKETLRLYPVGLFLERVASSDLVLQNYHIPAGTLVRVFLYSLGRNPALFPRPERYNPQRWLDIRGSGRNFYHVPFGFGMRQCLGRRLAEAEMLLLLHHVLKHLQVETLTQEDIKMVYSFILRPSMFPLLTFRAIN

[3] = target: T2, Aromatase (Homo sapiens, UniProt P11511); assay: In vitro inhibitory concentration against human placental CYP19 incubated with 500 nM of substrate androstenedione in presence of the compound
T2 sequence (P11511 whole entry): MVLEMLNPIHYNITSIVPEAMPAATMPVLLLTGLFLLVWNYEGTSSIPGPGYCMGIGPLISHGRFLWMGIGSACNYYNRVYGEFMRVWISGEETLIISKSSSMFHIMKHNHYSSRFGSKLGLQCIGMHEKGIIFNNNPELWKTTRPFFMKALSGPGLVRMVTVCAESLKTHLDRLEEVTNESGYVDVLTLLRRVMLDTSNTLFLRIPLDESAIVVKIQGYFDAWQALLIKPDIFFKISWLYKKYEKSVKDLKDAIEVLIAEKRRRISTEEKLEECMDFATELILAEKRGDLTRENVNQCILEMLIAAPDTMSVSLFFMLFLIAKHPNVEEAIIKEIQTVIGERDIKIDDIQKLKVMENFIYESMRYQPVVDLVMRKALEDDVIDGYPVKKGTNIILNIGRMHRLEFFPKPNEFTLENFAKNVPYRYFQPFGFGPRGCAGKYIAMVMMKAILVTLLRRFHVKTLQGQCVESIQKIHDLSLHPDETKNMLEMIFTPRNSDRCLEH

[4] = target: T3, Cytochrome P450 11B2, mitochondrial (Homo sapiens, UniProt P19099); assay: In vitro inhibitory concentration against human CYP11B2 expressed in V79MZh hamster fibroblasts incubated with 100 nM of substrate deoxy-corticosterone in presence of the compound
T3 sequence (P19099 whole entry): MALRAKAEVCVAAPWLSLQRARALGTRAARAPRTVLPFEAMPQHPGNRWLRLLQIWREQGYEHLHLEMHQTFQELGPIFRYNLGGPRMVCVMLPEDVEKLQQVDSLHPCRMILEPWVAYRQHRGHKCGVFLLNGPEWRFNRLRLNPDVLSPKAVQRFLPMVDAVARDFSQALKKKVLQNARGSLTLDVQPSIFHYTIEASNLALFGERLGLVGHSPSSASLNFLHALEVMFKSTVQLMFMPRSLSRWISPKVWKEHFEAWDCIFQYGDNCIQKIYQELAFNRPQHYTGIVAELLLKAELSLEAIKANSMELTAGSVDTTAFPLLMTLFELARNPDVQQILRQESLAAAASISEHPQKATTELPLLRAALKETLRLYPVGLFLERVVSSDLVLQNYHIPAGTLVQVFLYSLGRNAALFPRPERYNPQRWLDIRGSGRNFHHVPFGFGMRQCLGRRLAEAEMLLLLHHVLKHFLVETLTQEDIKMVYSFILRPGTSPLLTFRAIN
How it was run: (§2)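 Intact V79 MZh hamster fibroblasts expressing human CYP11B1 or CYP11B2, incubated with [4-14C]-11-deoxycorticosterone (100 nM) and inhibitor at no fewer than three concentrations to give IC50. Stopped with ethyl acetate, shaken, centrifuged (10 000g, 2 min); steroids in organic phase analysed by HPTLC/phosphoimager. Mean of four determinations, standard deviation less than 5%.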

[5] = target: T3, Cytochrome P450 11B2, mitochondrial; assay: In vitro inhibition of human CYP11B2 expressed in Schizosaccharomyces pombe incubated with 100 nM of substrate deoxy-corticosterone in presence of 500 nM of compound
[6] = target: T3, Cytochrome P450 11B2, mitochondrial; assay: In vitro inhibitory concentration against human CYP11B2 expressed in V79 MZh hamster fibroblasts incubated with 100 nM of substrate deoxy-corticosterone in presence of the compound; how it was run: as §2
[7] = target: T4, CYP11B1 (Homo sapiens, UniProt P15538); assay: as §1; conditions: human, V79 MZh hamster fibroblasts expressing human CYP11B1, probe deoxy-corticosterone
T4 sequence (P15538 whole entry): T1 sequence (P15538 whole entry)

[8] = test system: CYP11B2 (Homo sapiens); assay: In vitro inhibitory concentration against human CYP11B2 expressed in V79 MZh hamster fibroblasts incubated with 100 nM of substrate deoxy-corticosterone in presence of the compound; conditions: V79 MZh hamster fibroblasts expressing human CYP11B2, probe deoxy-corticosterone
[9] = target: T5, CYP17 (Homo sapiens, UniProt P05093); assay: In vitro inhibition of human CYP17 expressed in Escherichia coli incubated with 2.5 uM of substrate progesterone in presence of 2.5 uM of compound; conditions: probe progesterone
T5 sequence (P05093 whole entry): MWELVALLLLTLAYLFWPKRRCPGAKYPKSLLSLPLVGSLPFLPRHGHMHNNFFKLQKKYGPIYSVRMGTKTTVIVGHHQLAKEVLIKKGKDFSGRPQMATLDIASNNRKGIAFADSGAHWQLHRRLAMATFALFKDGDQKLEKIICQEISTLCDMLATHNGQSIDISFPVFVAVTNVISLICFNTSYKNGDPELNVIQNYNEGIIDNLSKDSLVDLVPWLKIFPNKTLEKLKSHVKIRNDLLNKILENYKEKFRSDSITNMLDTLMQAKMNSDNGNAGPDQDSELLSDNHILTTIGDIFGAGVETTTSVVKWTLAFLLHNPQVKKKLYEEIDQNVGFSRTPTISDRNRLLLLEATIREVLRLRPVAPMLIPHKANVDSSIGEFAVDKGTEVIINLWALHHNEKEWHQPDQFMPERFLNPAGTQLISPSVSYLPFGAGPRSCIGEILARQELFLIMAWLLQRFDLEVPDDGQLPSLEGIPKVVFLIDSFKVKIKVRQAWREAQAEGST

Row | Structure (SMILES) | Selectivity ratio [1] | IC50 [2] | IC50 [3] | IC50 [4] | inhibition at 0.5 µM [5] | IC50 [6] | IC50 [7] | IC50 [8] | inhibition at 2.5 µM [9]
1 | Brc1ccc2c(c1)CC/C2=C\c1ccncc1 | 0.4 | 2640 nM | > 36000 nM | 24 nM |  |  |  |  | 
2 | Fc1ccc2c(c1)CC/C2=C\c1ccncc1 | 0.3 | 1100 nM |  | 15 nM |  |  |  |  | 
3 | CC1C/C(=C/c2cccnc2)c2ccccc21 (configuration not stated) |  |  | 2800 nM |  | 15% | 41 nM |  |  | 
4 | C/C(=C1/CCc2cc(F)ccc21)c1cccnc1 | 1.7 | 96 nM |  |  | 67% |  |  |  | 
5 | Fc1ccc2c(c1)CC/C2=C\c1cccc2cnccc12 | 19.5 |  |  | 57 nM |  |  | 58 nM |  | 
6 | Fc1ccc2c(c1)CC/C2=C/c1cccc2cnccc12 | 14.4 |  |  | 65 nM |  |  |  | 26 nM | 
7 | C(=C1/CCCc2ccccc21)/c1ccncc1 | 2 | 143 nM | 650 nM | 15 nM | 54% |  |  |  | 
8 | C(=C1\CCc2ccccc21)/c1ccncc1 | 1.4 | 931 nM |  | 18 nM |  |  |  |  | 
9 | C(=C1\CCc2ccccc21)/c1cccnc1 | 0.9 | 87 nM | 3550 nM | 92 nM | 83% |  |  |  | 33%
10 | Brc1ccc2c(c1)CC/C2=C/c1ccncc1 | 1.8 | 484 nM | 3400 nM | 56 nM | 40% |  |  |  | 
11 | Fc1ccc2c(c1)CC/C2=C\c1cncnc1 | 118 |  |  | 27 nM |  |  | 3180 nM |  | 
12 | Fc1ccc2c(c1)CC/C2=C/c1ccncc1 | 7.6 | 34 nM |  | 29 nM |  |  |  |  | 
13 | C(=C1/CCc2ccccc21)/c1cccnc1 | 80.7 |  |  |  |  | 11 nM |  |  | 14%
